Results on 29 molecules are retold here after BindingDB's records for doi:10.1021/jm00343a011 (1982).

The structures appear in SMILES notation.

Test [1] has as its target T1, Malate dehydrogenase, mitochondrial (Sus scrofa, UniProt P00346).
T1 sequence (P00346 whole entry): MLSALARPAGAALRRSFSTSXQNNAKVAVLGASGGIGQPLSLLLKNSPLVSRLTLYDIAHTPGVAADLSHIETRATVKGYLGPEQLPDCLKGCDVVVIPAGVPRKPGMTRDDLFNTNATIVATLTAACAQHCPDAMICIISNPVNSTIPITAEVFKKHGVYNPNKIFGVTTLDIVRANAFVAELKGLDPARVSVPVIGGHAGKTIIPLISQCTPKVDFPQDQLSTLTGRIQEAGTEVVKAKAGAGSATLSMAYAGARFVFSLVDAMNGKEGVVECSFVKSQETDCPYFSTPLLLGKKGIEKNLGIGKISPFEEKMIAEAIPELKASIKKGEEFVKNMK
As to the kind of experiment: Ability to inhibit mitochondrial malate dehydrogenase. The essentials: (§1)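 Pig heart enzyme (cytoplasmic or mitochondrial form), diluted in 0.05 M Tris pH 7.4 with 1% BSA to give 0.022–0.027 OD/min at 340 nm. Cuvette holds 0.05 M Tris pH 8.4, L-malate, NAD+ and Me2SO ± inhibitor. Equilibrated at 25 °C, then started with enzyme. Five inhibitor concentrations in triplicate; I50 from least-squares dose-response line.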

The target in test [2] is T2, Malate dehydrogenase, cytoplasmic (Sus scrofa, UniProt P11708).
T2 sequence (P11708 whole entry): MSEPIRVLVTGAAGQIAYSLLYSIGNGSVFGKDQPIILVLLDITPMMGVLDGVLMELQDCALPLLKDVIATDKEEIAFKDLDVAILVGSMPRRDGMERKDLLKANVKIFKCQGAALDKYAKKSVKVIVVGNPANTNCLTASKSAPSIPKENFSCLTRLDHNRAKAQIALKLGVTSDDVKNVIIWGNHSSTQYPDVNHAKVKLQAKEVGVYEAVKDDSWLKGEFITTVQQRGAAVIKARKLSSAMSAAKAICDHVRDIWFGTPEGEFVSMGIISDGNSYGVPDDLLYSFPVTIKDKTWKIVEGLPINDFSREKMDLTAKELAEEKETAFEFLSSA
The test can be described thus: Ability to inhibit cytoplasmic malate dehydrogenase. The essentials: as §1

In test [1], `O=C(O)c1cnc2cc(OCCc3ccc(F)cc3)ccc2c1O` came in with an IC50 of 14.8 µM.

In test [1], `O=C(O)c1cnc2cc(OCc3cccc4ccccc34)ccc2c1O` returned an IC50 of 13.2 µM.

Consider `O=C(O)c1cnc2cc(OCc3ccc4ccccc4c3)ccc2c1O`, for which inhibition in test [1] was half-maximal at 4.07 µM (IC50).

Regarding `NC(=O)c1ccc2c(O)c(C(=O)O)cnc2c1`, the values for the IC50 in test [2] and in test [1] were 603 µM and 741 µM, respectively.

`O=C(O)c1cnc2cc(OCc3ccc(Oc4ccccc4)cc3)ccc2c1O`: the IC50 in test [2] is 30.9 µM; in test [1], 1.48 µM.

Regarding `O=C(O)c1cnc2cc(OCCc3ccc(Br)cc3)ccc2c1O`, the IC50 in test [2] came out at 91.2 µM; in test [1], 2.51 µM.

Consider `O=C(O)c1cnc2cc(OCCc3ccc(Oc4ccccc4)cc3)ccc2c1O`, for which the half-maximal inhibitory concentration (IC50) was found to be 61.7 µM in test [2] and 1.82 µM in test [1].

On to `O=C(O)c1cnc2cc(O)ccc2c1O`, for which the IC50 came out at 955 µM in test [2] and 490 µM in test [1].

With `O=C(O)c1cnc2cc(OCCc3ccc4ccccc4c3)ccc2c1O`, the IC50 turned out to be 72.4 µM in test [2] and 2.19 µM in test [1].

The molecule `O=C(O)c1cnc2cc(OCc3ccc(F)cc3)ccc2c1O` displayed a concentration for half-maximal inhibition (IC50) in test [1] of 39.8 µM.

As to `O=C(O)c1cnc2cc(OCCOc3ccc4ccccc4c3)ccc2c1O`, in test [1], half-maximal inhibition (IC50) required 1.58 µM.

On to `O=C(O)c1cnc2cc(OCCOc3ccccc3)ccc2c1O`, for which the half-inhibitory concentration (IC50) in test [1] was 60.3 µM.

Turning to `CS(=O)(=O)c1ccc2c(O)c(C(=O)O)cnc2c1`, the IC50 in test [2] worked out at 437 µM; in test [1] it was 661 µM.

With `O=C(O)c1cnc2cc(S(=O)(=O)O)ccc2c1O`, the results for the half-maximal inhibitory concentration (IC50) in test [2] and in test [1] were 3090 µM and 2140 µM, respectively.

For the molecule `O=C(O)c1cnc2cc(OCCc3ccccc3)ccc2c1O`, the half-maximal inhibitory concentration (IC50) in test [2] amounted to 155 µM; in test [1] it was 38 µM.

For the molecule `O=C(O)c1cnc2cc(Cl)ccc2c1O`, the results for the IC50 in test [2] and in test [1] were 4680 µM and 3630 µM, respectively.

`O=C(O)c1cnc2cc(OCc3ccccc3)ccc2c1O` returned an IC50 in test [1] of 32.4 µM.

With `O=C(O)c1cnc2cc(OCc3ccc(Cl)c(Cl)c3)ccc2c1O`, in test [1], half-maximal inhibition (IC50) was put at 4.79 µM.

For the molecule `O=C(O)c1cnc2cc(F)ccc2c1O`, the half-inhibitory concentration (IC50) was 11000 µM in test [2] and 10500 µM in test [1].

For `CN(C)c1ccc2c(O)c(C(=O)O)cnc2c1`, the IC50 in test [2] came to 372 µM; in test [1] it was 479 µM.

On to `O=C(O)c1cnc2cc(OCCOc3ccc(F)cc3)ccc2c1O`, for which half-maximal inhibition in test [1] (IC50) was put at 18.2 µM.

For `NS(=O)(=O)c1ccc2c(O)c(C(=O)O)cnc2c1`, the IC50 was 692 µM in test [2] and 955 µM in test [1].

Regarding `CC(=O)c1ccc2c(O)c(C(=O)O)cnc2c1`, the concentration for half-maximal inhibition (IC50) in test [2] and in test [1] was 912 µM in each case.

Molecule `O=C(O)c1cnc2cc(OCCOc3ccc(Br)cc3)ccc2c1O` gave an IC50 in test [1] of 5.13 µM.

As to `O=C(O)c1cnc2cc([N+](=O)[O-])ccc2c1O`, the concentration for half-maximal inhibition (IC50) in test [2] stood at 1200 µM; in test [1] it was 1910 µM.

`O=C(O)c1cnc2cc(OCCOc3ccc(Oc4ccccc4)cc3)ccc2c1O`: the IC50 in test [2] came to 81.3 µM; in test [1], 2.45 µM.

Regarding `O=C(O)c1ccc2c(O)c(C(=O)O)cnc2c1`, the results for the half-inhibitory concentration (IC50) in test [2] and in test [1] were 1290 µM and 1070 µM, respectively.

In test [1], `O=C(O)c1cnc2cc(OCc3ccc(Br)cc3)ccc2c1O` gave an IC50 of 6.76 µM.

In turn, `O=C(O)c1cnc2cc(OCc3c(Cl)c(Cl)c(Cl)c(Cl)c3Cl)ccc2c1O` showed an IC50 in test [1] of 4.79 µM.
